Measurements collected from several papers.
Cell line: MDA-MB-231
Read-out: cell growth or viability

With CCOP1(=O)CC=Cc2cc(N)ccc2O1 (stereo not drawn) the Emax was 10 to 15% (MTT; 72 h).
CC(=O)N[C@H]1[C@@H](O[C@@H]2O[C@H](C[C@@H](O)[C@H]3O[C@@H](n4ccc(=O)[nH]c4=O)[C@H](O)[C@@H]3O)[C@H](O)[C@H](O)[C@H]2NC(=O)/C=C/CCCCCCCCCC(C)C)O[C@H](CO)[C@@H](O)[C@@H]1O gave an IC50 of 170 nM (WST-1).
CC(C)=C[C@H]1C[C@H](C)[C@]2(CC[C@]3(C)C[C@H]4[C@H](C(=O)C[C@@]4(C)O)/C(C=O)=C\C[C@H]32)O1 has an IC50 of 58.2 nM.
N.N.[Cl][Pt][Cl] gave an IC50 of greater than 100000 nM (MTT).
N.N.[Cl][Pt][Cl] has an IC50 of 40000 nM (MTT; 48 h).
CC[C@H](C)[C@@H]([C@@H](CC(=O)N1CCC[C@H]1[C@H](OC)[C@@H](C)C(=O)N[C@H](C)[C@@H](O)c1ccccc1)OC)N(C)C(=O)[C@@H](NC(=O)[C@@H](NC)C(C)C)C(C)C has an IC50 of 8.28 nM (CCK-8).
O=C1c2ccccc2-c2c3c(cc4ccnc1c24)OCO3 has an IC50 of 49000 nM (MTT; 75 h).
For CC[C@H](C)[C@@H]([C@@H](CC(=O)N1CCC[C@H]1[C@H](OC)[C@@H](C)C(=O)N[C@H](C)[C@@H](O)c1ccccc1)OC)N(C)C(=O)[C@@H](NC(=O)[C@H](C(C)C)N(C)C(=O)OCc1ccc(NC(=O)[C@H](CCCNC(N)=O)NC(=O)[C@@H](NC(=O)CCOCCOCCOCCOCCC(=O)N[C@@H]2CSSC[C@H](C(=O)O)NC(=O)CNC(=O)[C@@H](CCCNC(=N)N)NC(=O)CNC(=O)[C@@H](C(C)C)NC(=O)CNC(=O)[C@@H](C)NC(=O)[C@@H](CCCNC(=N)N)NC2=O)C(C)C)cc1)C(C)C, the IC50 was 120 nM (resazurin; 24 h).
COc1c(C)c2c(c(O)c1C/C=C(\C)CCC(=O)O)C(=O)OC2 gave an IC50 of 1200 nM.
[C-]#[O+].[C-]#[O+].[C-]#[O+].[C-]#[O+].[C-]#[O+].[C-]#[O+].[C-]#[O+].[C-]#[O+].[C-]#[O+].[C-]#[O+].[Mn].[Mn] gave an IC50 of 25400 nM (MTT; 48 h).
The Emax of COc1ccc(NC(=O)Nc2ccc3c(c2)C=CCP(=O)(O)O3)cc1 is reported as 50% (MTT; 72 h).
C=CCNC1=C2C[C@@H](C)C[C@H](OC)[C@H](O)[C@@H](C)/C=C(\C)[C@H](OC(N)=O)[C@@H](OC)/C=C\C=C(/C)C(=O)NC(=CC1=O)C2=O gave an IC50 of 19500 nM (72 h).
